Hits are enriched below; roughly 2.4% of the tested compounds scored in any of these assays.
H9c2 TAG inh – reduces triacylglycerol accumulation in H9c2 cells; Nile Red lipid (TAG) fluorescence; cells loaded with 200 µM oleic acid; inhibition, % at 12.5 µM; 230,000 compounds, 0.66% hits;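 active means pattern-corrected inhibition of lipid staining of at least 50% with the nuclear-stain viability signal not falling by more than 50%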;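 further: 0% = DMSO wells and 100% = triacsin C control wells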
TbMetRS inhib – blocks T. brucei methionyl-tRNA synthetase activity | purified T. brucei MetRS, ATP depletion, Kinase-Glo luminescence | inhibition, % at 11.9 µM | 360,000 compounds, 0.4% hits | AID 624268;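 active means inhibition above a per-plate cutoff of the control wells' mean inhibition plus 3 SD, cut at about 5.5% in these data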;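 further: 0% = DMSO wells median and 100% = median of wells with control inhibitor compound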
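Dosing: 11.9 µM single point; system: parasite MetRS enzyme; technique: luminescence of leftover ATP; times: 15 min enzyme-compound preincubation, 2 h reaction, 10 min detection, 25 °C; replicates: each compound tested once; read-out basis: percent inhibition relative to median high and low control wells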
aDG glyco act – increases alpha dystroglycan glycosylation. Pro5-aDG cells, alpha-DG glycosylation AlphaScreen (IIH6); 0% Pro5, 100% B10-LARGE cell signal. activation, % at 10 µM. 360,000 compounds, 0.22% hits. AID 624168;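 active means activation of at least 8% versus controls, or a plate z-score of at least 8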;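 further: Pro5 are CHO cells carrying HIG-tagged alpha-DG that lacks glycosylation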
MC4R antag cAMP – blocks human MC4R cAMP signaling; P32245; MC4R-expressing cells, MTII-stimulated cAMP, LANCE TR-FRET; inhibition, % at 6.5 µM; 360,000 compounds, 0.48% hits; AID 540295;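 active means inhibition above its plate's cutoff, the mean of tested wells on that plate plus 3 SD, cut at about 29% in these data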;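 further: 0% = Melanotan II alone and 100% = Melanotan II plus saturating MCL0020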
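Material – human MC4R-expressing U2OS cells · Repeats – no replicates · Detection – TR-FRET with Eu-cAMP and labeled anti-cAMP, 671 nm · Times – compound 30 min, challenge 1 h, detection 1 h · Compound – single nominal compound dose of 6.5 µM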
MC4R barr agon – activates human MC4R beta-arrestin recruitment | P32245 | U2OS MC4R beta-arrestin complementation, luminescence; percent of melanotan II response, DMSO zero | activation, % at 8.9 µM | 360,000 compounds, 0.98% hits | AID 540308;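 active means activation above a per-plate cutoff, the mean activation of sample wells on that plate plus 3 SD, cut at about 8% in these data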
NTR1 ag – agonists of human neurotensin receptor NTR1 | activation, % at 20 µM | 330,000 compounds, 0.17% hits | P30989 | NTR1-U2OS beta-arrestin-GFP spot imaging, agonist mode | AID 493036;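 active means activation at or above 40% of the spot to cytoplasm intensity ratio, with at least 20 cells analyzed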;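 further: 0% = DMSO without peptide and 100% = 100 nM NTR1 peptide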
Target sequence (P30989 whole entry, looked up): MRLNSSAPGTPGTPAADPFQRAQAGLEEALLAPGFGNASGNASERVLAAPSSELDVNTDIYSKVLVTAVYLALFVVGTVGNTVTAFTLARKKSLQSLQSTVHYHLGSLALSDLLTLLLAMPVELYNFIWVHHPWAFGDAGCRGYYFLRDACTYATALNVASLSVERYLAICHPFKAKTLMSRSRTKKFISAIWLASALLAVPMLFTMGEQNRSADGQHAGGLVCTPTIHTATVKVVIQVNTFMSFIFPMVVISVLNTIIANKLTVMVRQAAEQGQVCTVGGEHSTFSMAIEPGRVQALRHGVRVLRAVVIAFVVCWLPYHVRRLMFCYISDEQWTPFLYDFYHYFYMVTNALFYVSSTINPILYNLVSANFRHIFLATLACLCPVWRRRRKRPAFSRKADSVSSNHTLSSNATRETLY
TbMetRS confirm – confirmation of Trypanosoma brucei MetRS inhibitors; shares compounds with TbMetRS inhib; inhibition, % at 11.9 µM; AID 624412; T. brucei MetRS enzyme, luminescence (ATP depletion); 1,400 compounds, 93% hits; in the data active means inhibition above about 7%
Jurkat cytotox – Jurkat T cell cytotoxicity for MetRS hits | 1,400 compounds, 12% hits | shares compounds with TbMetRS inhib | Jurkat cells viability, ATP luminescence | inhibition, % at 8.3 µM; in the data active means inhibition above about 15%;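 further: 0% = vehicle and 100% = reference inhibitor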
TbMetRS FP orth – inhibits T. brucei methionyl tRNA synthetase in orthogonal FP test | shares compounds with TbMetRS inhib | purified T. brucei MetRS, fluorescence polarization | inhibition, % at 11.9 µM | 1,400 compounds, 44% hits | AID 651607; in the data active means inhibition above about 17%;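 further: 0% = vehicle wells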
Numbers without * were called inactive; . = not tested or not shown.

SMILES | H9c2 TAG inh | TbMetRS inhib | aDG glyco act | MC4R antag cAMP | MC4R barr agon | NTR1 ag | TbMetRS confirm | Jurkat cytotox | TbMetRS FP orth
COCCN1C(=O)CCC1(C)c1nnnn1Cc1ccccc1 (configuration not stated) | . | -1 | 0 | . | . | . | . | . | .
COc1ccc(-c2csc(C3=C(O)CN(Cc4ccc(S(N)(=O)=O)cc4)C3=N)n2)cc1OC | . | 0 | 0 | -1 | -1 | 0 | . | . | .
COC(=O)[C@H](NC(=O)c1cc(-c2ccccc2)sc1N)C(C)C | . | 0 | 0 | . | . | . | . | . | .
Clc1ccc2nc(C3CCN(Cc4ccccc4)CC3)[nH]c2c1 | . | 11* | 0 | 1 | -1 | 0 | 9.8* | 4 | 4
CC(C)(C)OC(=O)NCCc1nc(NC(=O)OCc2ccccc2)sc1C(=O)O | . | 0 | 0 | . | . | . | . | . | .
COc1cc(CNCCN2CCOCC2)ccc1OCc1ccc(Cl)cc1Cl | 36 | 7.0* | 3 | -2 | -2 | 0 | 15* | 17* | 8
CCCCNc1c(CC(C)C)nc2nc(C)cc(C)n12 | . | -1 | 0 | . | . | . | . | . | .
Cc1ccc(NS(=O)(=O)c2c(C)[nH]c(C)c2C(=O)N2CCCCC2)cc1Cl | . | 22* | 0 | 9 | 3 | -1 | 32* | 2 | 12
O=C(CSc1nc2c(c(=O)[nH]1)CCC2)Nc1ccccc1Cl | . | 0 | 0 | -1 | 1 | -1 | . | . | .
O=C(Nc1ccsc1C(=O)NC1CC1)c1ccccc1 | 0 | -1 | 0 | 0 | -2 | 0 | . | . | .
CC1=C(C(=O)N(C(C)C)C(C)C)CC(CC(=O)NCc2cccc3ccccc23)C(=O)N1Cc1ccc(C(C)(C)C)cc1 (configuration not stated) | . | -1 | 0 | . | . | . | . | . | .
Cc1ccc(NC(=O)Cn2c([N+](=O)[O-])cnc2C)cc1 | 0 | 0 | 0 | 0 | 0 | -1 | . | . | .
Nc1nc2n(n1)C(c1ccco1)CC(c1ccc(Cl)cc1)N2 (configuration not stated) | -39 | 1 | 0 | 1 | -1 | -2 | . | . | .
O=C(Cn1c(CC(=O)N2CCOCC2)nc2ccccc21)Nc1ccc2c(c1)OC(F)(F)O2 | -3 | 25* | 0 | -1 | -2 | 4 | 41* | 9 | 20*
O=C(N/N=C\c1ccc(-c2ccccc2[N+](=O)[O-])o1)C1COc2ccccc2O1 (configuration not stated) | . | 0 | 0 | 10 | -2 | -1 | . | . | .
CCCCCCCCC1=NCCc2c1[nH]c1ccccc21 | . | 49* | 1 | 10 | 2 | 14 | 70* | 33* | 47*
NC(=S)NNc1cc(Cl)cc(Cl)c1 | 1 | 8.1* | 0 | -10 | 0 | 1 | 18* | 1 | 10
CCOC(=O)c1c(C)[nH]c(C(=O)OCC(=O)Nc2cc(Cl)ccc2OC)c1C | . | -1 | 1 | 11 | 6 | 7 | . | . | .
CCC/C=C/c1ccc(CN2C(C)C(=O)N(Cc3cn(CCC4OCCO4)nn3)CCS2(=O)=O)cc1 (configuration not stated) | -2 | -1 | 1 | 6 | 1 | . | . | . | .
Cc1ccc2[nH]c(=O)c(CN(Cc3cccs3)Cc3nnnn3Cc3ccccc3)cc2c1 | . | 9.1* | 0 | 9 | -1 | 7 | 21* | 5 | 14
O=S(=O)(c1ccc2c(c1)OCCO2)N1CCC(c2nc3ccc(Cl)cc3[nH]2)CC1 | . | 12* | 1 | 12 | 0 | 2 | 17* | 24* | 12
C=CCn1c(NC(=O)c2ccccc2Cl)c(C#N)c2nc3ccccc3nc21 | 24 | 6.8* | 0 | 20 | 0 | -1 | 0 | -2 | 6
Cc1ccc(CN(C)C(=O)COC(=O)CSc2ccc([N+](=O)[O-])cc2)cc1 | -11 | 0 | 0 | 8 | 1 | 0 | . | . | .
Cc1ccc(-c2cnc(C(O)c3cc(F)cc(Cl)c3)[nH]2)cc1 (configuration not stated) | -2 | 10* | 0 | 10 | 0 | . | 39* | 2 | 14
COc1ccc2[nH]c3nc(SCC(=O)Nc4ccc5c(c4)OCO5)nnc3c2c1 | -7 | 56* | 0 | -5 | -1 | 1 | 88* | 10 | 73*
SMILES | H9c2 TAG inh | TbMetRS inhib | aDG glyco act | MC4R antag cAMP | MC4R barr agon | NTR1 ag | TbMetRS confirm | Jurkat cytotox | TbMetRS FP orth
O=C(CSc1ccc2ccccc2c1)Nc1nc2ccccc2[nH]1 | . | 21* | 0 | 4 | -1 | 1 | 29* | 4 | 11
O=C(CSc1nc2ccccc2[nH]1)Nc1ccc(F)c(F)c1 | . | 36* | 1 | -12 | 2 | 0 | 51* | 0 | 26*
CCNC(=S)NNC(=O)c1ccc(=O)n(Cc2ccccc2)c1 | 2 | 22* | 0 | 6 | -4 | 0 | 37* | 1 | 22*
Cc1ccccc1CCNC(=O)C1CCC(=O)N(CCc2cccc(F)c2)C1 (configuration not stated) | . | 0 | 0 | 0 | -2 | 0 | . | . | .
O=C(CCl)Nc1cccc(Oc2cnccn2)c1 | . | -1 | 0 | -8 | 1 | 2 | . | . | .
COCCCN1C(=O)C(CC(=O)NC2CC2)CC(C(=O)N2CCOCC2)=C1C (configuration not stated) | . | 0 | 0 | . | . | . | . | . | .
CCc1nc2c(OCc3cccc(Cl)c3)cccn2c1N(C)C(=O)C1CC1 | -3 | 0 | 0 | -14 | -1 | . | . | . | .
Cc1ncc([N+](=O)[O-])n1CC(=O)Nc1ccc(Br)cc1 | . | 6.1* | 0 | 14 | -1 | 0 | 14* | -6 | 0
CCn1c(SCC(=O)Nc2nc(-c3ccc(C)cc3)cs2)nnc1-c1ccccc1 | 28 | 0 | 0 | -4 | 2 | 12 | . | . | .
O=C1OCC2=C1C(c1ccc(F)cc1)c1cc3c(cc1N2)OCO3 (configuration not stated) | -9 | 0 | 0 | -5 | -1 | . | . | . | .
Cc1ccc(CS(=O)(=O)Cc2ccc(C(=O)NCc3cccs3)o2)cc1 | -13 | 0 | 0 | 11 | 2 | 1 | . | . | .
O=C(Nc1ccc(Cl)cc1)Nc1cc(S(=O)(=O)N2CCOCC2)ccc1N1CCCC1 | -16 | 38* | 0 | -7 | -3 | 7 | 60* | -4 | 35*
COc1ccc(N2CCN(C(=O)c3ccccc3Br)CC2)c([N+](=O)[O-])c1 | -8 | 14* | 0 | 4 | 0 | -1 | 30* | 2 | 18*
O=C(Nc1ccc(F)cc1)Nc1cc(S(=O)(=O)N2CCOCC2)ccc1N1CCCC1 | -23 | 11* | 0 | 12 | -2 | 0 | 27* | 7 | 13

Screening results (PubChem BioAssay)
